Measured values from ChEMBL document CHEMBL4715793 (J Med Chem, 2016).
Activity calls are given as the source filed them. The calls are words filed in the database; no cut-off is given here.

How the values were obtained:
Hepatitis C virus [1] = test: Antiviral activity against HCV J6/JFH/JC1 harboring A156T mutant infected in human Huh7.5 cells assessed as inhibition of viral replication measured after 72 hrs by qRT-PCR analysis; assay type: functional, organism-based, Hepacivirus hominis; details: J6/JFH/JC1, Huh7.5, 72 h
[2] = target: T1, Chondroitin sulfate N-acetylgalactosaminyltransferase 1 (Homo sapiens) (UniProt Q8TDX6); test: Destabilization of CSGalNacT-1 in human Huh7.5 cells assessed as down regulation of CSGalNacT-1 protein levels at 25 uM measured after 24 hrs in presence of protease inhibitor MG132 by Western blot analysis; assay type: cell-based
T1 sequence (whole entry): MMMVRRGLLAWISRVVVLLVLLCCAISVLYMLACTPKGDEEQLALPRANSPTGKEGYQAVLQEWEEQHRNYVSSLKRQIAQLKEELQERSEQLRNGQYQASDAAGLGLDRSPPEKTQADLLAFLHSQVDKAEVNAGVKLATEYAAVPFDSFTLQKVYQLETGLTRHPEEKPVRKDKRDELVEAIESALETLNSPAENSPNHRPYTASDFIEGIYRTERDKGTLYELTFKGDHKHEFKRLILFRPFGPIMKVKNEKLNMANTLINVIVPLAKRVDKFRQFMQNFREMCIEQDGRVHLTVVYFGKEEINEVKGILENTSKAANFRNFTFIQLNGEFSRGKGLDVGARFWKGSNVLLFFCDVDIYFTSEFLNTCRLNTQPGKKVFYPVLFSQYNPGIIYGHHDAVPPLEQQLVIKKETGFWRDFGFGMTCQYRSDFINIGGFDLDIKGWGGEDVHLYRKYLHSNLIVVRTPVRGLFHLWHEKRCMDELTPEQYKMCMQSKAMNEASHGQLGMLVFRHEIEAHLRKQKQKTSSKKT
How it was run: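 Huh7.5 cells cotreated with compound (25 μM) and proteasome inhibitor MG132 (1 μM). Cells given compound alone or MG132 alone served as controls. After 24 h, total intracellular protein extracted and CSGalNAcT-1 detected by Western blot.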

[3] = Antiviral activity against HCV subtype 2a J6/JFH/JC1 infected in human Huh7.5 cells assessed as reduction in viral RNA levels measured after 72 hrs by qRT-PCR analysis; details: Hepatitis C virus, J6/JFH/JC1, Huh7.5, 72 h
Huh7.5 = test: Effect on Hsc70 expression level in human Huh7.5 cells at 6.25 to 25 uM by Western blot analysis; assay type: functional, cell-based; details: dose 6.25-25 µM
Hepatitis C virus [4] = test: Synergistic antiviral activity against HCV J6/JFH/JC1 infected in human HuH7.5 cells assessed as inhibition of viral protein levels at 6.25 uM in presence of daclatasvir measured after 72 hrs by western blot analysis; assay type: functional, organism-based; details: Hepacivirus hominis
How it was run: (§1)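 Huh7.5 cells infected with HCV (45 IU/cell) and simultaneously treated with compound (6.25 μM) alone, DAA alone, or both. […] Intracellular protein analysed by Western blot at 72 h. At least triplicate, mean ± SD, Student's t test.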

Hepatitis C virus [5] = test: Synergistic antiviral activity against HCV J6/JFH/JC1 infected in human HuH7.5 cells assessed as inhibition of viral protein levels at 6.25 uM in presence of sofosbuvir measured after 72 hrs by western blot analysis; assay type: functional, organism-based; details: Hepacivirus hominis; how it was run: as §1
Hepatitis C virus [6] = test: Synergistic antiviral activity against HCV J6/JFH/JC1 infected in human HuH7.5 cells assessed as combination index measured after 72 hrs in presence of simeprevir by Chou-Talalay method; assay type: functional, Hepacivirus hominis
Hepatitis C virus [7] = test: Antiviral activity against wild-type HCV infected in human HuH7.5 cells assessed as reduction in viral protein levels at 6.25 to 100 uM measured after 72 hrs by Western blot assay; assay type: functional, organism-based; details: Hepacivirus hominis, dose 6.25-100 µM
How it was run: (§2)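 Huh7.5 cells seeded at 3 × 10^4/cm2 and incubated 24 h. Infected with wild-type HCVcc stock (45 IU/cell) with compound or solvent control added at the same time. After 72 h, intracellular RNA measured by one-step qRT-PCR and core protein by Western blot. EC50 by Reed & Muench method, mean ± SD from three independent experiments.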

Hepacivirus hominis [8] = test: Inhibition of HCV NS5A
Hepatitis C virus [9] = test: Synergistic antiviral activity against HCV J6/JFH/JC1 infected in human HuH7.5 cells assessed as combination index measured after 72 hrs in presence of daclatasvir by Chou-Talalay method; assay type: functional, Hepacivirus hominis
[10] = Resistance ratio of EC50 for antiviral activity against HCV J6/JFH/JC1 harboring D168V mutant infected in human Huh7.5 cells to EC50 for antiviral activity against wild-type HCV J6/JFH/JC1 infected in human Huh7.5 cells; assay type: functional
Hepatitis C virus [11] = test: Synergistic antiviral activity against HCV J6/JFH/JC1 infected in human HuH7.5 cells assessed as combination index measured after 72 hrs in presence of sofosbuvir by Chou-Talalay method; assay type: functional, Hepacivirus hominis
Hepatitis C virus [12] = test: Antiviral activity against HCV infected in human HuH7.5 cells assessed as inhibition of viral protein level during early stage at 6.25 to 25 uM incubated for 2 hrs prior to compound washout followed by supplementation of fresh culture medium and measured after 72 hrs by Western blot analysis; assay type: functional, organism-based; details: Hepacivirus hominis; Huh-7; dose 6.25-25 µM
How it was run: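 Huh7.5 cells seeded 24 h earlier, infected with HCV (150 IU/cell) with simultaneous compound or solvent control for 2 h. Cells washed with PBS and given fresh medium. Intracellular RNA (qRT-PCR) and protein (Western blot) extracted at 72 h.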

[13] = target: T1, Chondroitin sulfate N-acetylgalactosaminyltransferase 1 (Homo sapiens); test: Destabilization of CSGalNacT-1 in human Huh7.5 cells assessed as reduction in CSGalNacT-1 mRNA levels at 6.25 to 100 uM measured after 72 hrs by qRT-PCR analysis; assay type: cell-based; details: dose 6.25-100 µM
Hepatitis C virus [14] = test: Antiviral activity against HCV J6/JFH/JC1 harboring S282T mutant infected in human Huh7.5 cells assessed as inhibition of viral replication measured after 72 hrs by qRT-PCR analysis; assay type: functional, organism-based, Hepacivirus hominis; details: J6/JFH/JC1, Huh7.5, 72 h
[15] = target: T1, Chondroitin sulfate N-acetylgalactosaminyltransferase 1 (Homo sapiens); test: Destabilization of CSGalNacT-1 in human Huh7.5 cells assessed as reduction in CSGalNacT-1 mRNA levels by gene chip assay; assay type: cell-based
[16] = Cytotoxicity against human Huh7.5 cells assessed as reduction in cell viability incubated for 72 hrs by MTT assay; assay type: cell-based
How it was run: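 Huh7.5 cells seeded at 3 × 10^4/cm2, grown 24 h, then exposed to compound for 72 h. Viability read by MTT assay. CC50 by Reed & Muench method, mean ± SD from three independent experiments.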

Hepatitis C virus [17] = test: Antiviral activity against wild-type HCV J6/JFH/JC1 infected in human Huh7.5 cells assessed as inhibition of viral replication measured after 72 hrs by qRT-PCR analysis; assay type: functional, organism-based, Hepacivirus hominis; details: J6/JFH/JC1, Huh7.5, 72 h; how it was run: as §2
Hepacivirus hominis [18] = test: Inhibition of HCV NS3/4a protease
[19] = target: T1, Chondroitin sulfate N-acetylgalactosaminyltransferase 1 (Homo sapiens); test: Destabilization of CSGalNacT-1 in human Huh7.5 cells assessed as reduction in CSGalNacT-1 expression measured after 72 hrs by Western blot analysis; assay type: cell-based; details: dose 6.25-100 µM
[20] = target: T1, Chondroitin sulfate N-acetylgalactosaminyltransferase 1 (Homo sapiens); test: Destabilization of CSGalNacT-1 in HCV infected human HuH7.5 cells assessed as reduction in CSGalNacT-1 protein levels measured after 72 hrs by Western blot analysis; details: dose 6.25-100 µM
How it was run: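 Huh7.5 cells infected with HCV (45 IU/cell) and exposed to compound for 72 h. CSGalNAcT-1 protein measured by Western blot and mRNA by qRT-PCR. Error bars are SD of three independent experiments.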

With `COc1cc(/C=C/c2ccccc2)c(C(=O)O)c(O)c1CC=C(C)C` the EC50 (Hepatitis C virus [1]) was 6.44 µM, the Activity [2] was “inactive” and the EC50 [3] was 3.17 µM. For the same compound, the Activity (Huh7.5) was “inactive”, the Activity (Hepatitis C virus [4]) was “Active” and the Activity (Hepatitis C virus [5]) was “Active”. For the same compound, the CI (Hepatitis C virus [6]) was 0.953, the Activity (Hepatitis C virus [7]) was “Active” and the inhibition (Hepacivirus hominis [8]) was “inactive”. The CI (Hepatitis C virus [9]) was 0.76, the “Ratio EC50” value [10] was 1.3 and the CI (Hepatitis C virus [11]) was 0.693. The Activity (Hepatitis C virus [12]) was “inactive”, the Activity [13] was “inactive” and the EC50 (Hepatitis C virus [14]) was 8.59 µM. The Activity [15] was “Active”, the CC50 at 72 h [16] was 91 µM and the EC50 (Hepatitis C virus [17]) was 3.03 µM. For the same compound, the inhibition (Hepacivirus hominis [18]) was “inactive”, the Activity [19] was “Dose-dependent effect” and the Activity [20] was “Dose-dependent effect”.
